Measurements as given in ChEMBL document CHEMBL4390681, “Novel allosteric covalent inhibitors of bifunctional Cryptosporidium hominis TS-DHFR from parasitic protozoa identified by virtual screening” (Bioorg Med Chem Lett, 2019).
Where a chain is given by its changes, count along the chain named. Calls of active or inactive are those of the source. The rule behind the calls is not given here.

B1: Bifunctional dihydrofolate reductase-thymidylate synthase (Cryptosporidium hominis), A0A0S4TER9 (protein)
chain: MSEKNVSIVVAASVLSSGIGINGQLPWSISEDLKFFSKITNNKCDSNKKNALIMGRKTWDSIGRRPLKNRIIVVISSSLPQDEADPNVVVFRNLEDSIENLMNDDSIENIFVCGGESIYRDALKDNFVDRIYLTRVALEDIEFDTYFPEIPETFLPVYMSQTFCTKNISYDFMIFEKQEKKTLQNCDPARGQLKSIDDTVDLLGEIFGIRKMGNRHKFPKEEIYNTPSIRFGREHYEFQYLDLLSRVLENGAYRENRTGISTYSIFGQMMRFDMRESFPLLTTKKVAIRSIFEELIWFIKGDTNGNHLIEKKVYIWSGNGSKEYLERIGLGHREENDLGPIYGFQWRHYNGEYKTMHDDYTGVGVDQLAKLIETLKNNPKDRRHILTAWNPSALSQMALPPCHVLSQYYVTNDNCLSCNLYQRSCDLGLGSPFNIASYAILTMMLAQVCGYEPGELAIFIGDAHIYENHLTQLKEQLSRTPRPFPQLKFKRKVENIEDFKWEDIELIGYYPYPTIKMDMAV

How the values were obtained:
[1] = target: T1, Bifunctional dihydrofolate reductase-thymidylate synthase (Cryptosporidium hominis) (UniProt A0A0S4TER9); assay: (§1) Inhibition of recombinant Cryptosporidium hominis TS-DHFR expressed in Escherichia coli PA414 assessed as reduction in DHFR steady state activity at 500 uM using [3',5',7,9-3H]-H2folate as substrate preincubated for 10 mins before NADPH addition for 5 mins followed by substrate addition and measured after 5 mins by NADPH based radiometric chemical quench assay relative to control
T1 sequence (whole entry): B1 chain
Outline: (§2)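 Radiometric DHFR steady-state activity assay on recombinant ChTS-DHFR. Compound was incubated with the enzyme for 10 min before the reaction was started. Single-point screen was at 500 µM, and dose-dependence was also assessed. Activity is expressed as percent of control.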

[2] = Solubility of the compound at >500 uM; assay type: physicochemical
[3] = target: T1, Bifunctional dihydrofolate reductase-thymidylate synthase (Cryptosporidium hominis); assay: as §1, with “activity” for “activity at 500 uM”; outline: as §2
[4] = target: T1, Bifunctional dihydrofolate reductase-thymidylate synthase (Cryptosporidium hominis); assay: as §1, with “1 hr to 72 hrs” for “10 mins”; details: TDE = time-dependent effect
Outline: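 Compound at 500 µM was incubated with ChTS-DHFR for 1 h, 16 h, 48 h or 72 h before the radiometric DHFR reaction was initiated, to follow time-dependent inhibition. The standard assay uses a 10 min incubation.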

[5] = tested on: T2, Bifunctional dihydrofolate reductase-thymidylate synthase (Cryptosporidium hominis), A0A0S4TER9 [C44S]; assay: as §1, with “TS-DHFR Cys44Ser mutant” for “TS-DHFR”, “16 hrs” for “10 mins”
T2 sequence (whole entry): B1 chain with C44S
Outline: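 Wild-type and Cys44Ser mutant ChTS-DHFR, each incubated 16 h with compound before the radiometric DHFR reaction was started. Read-out was percent DHFR activity.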

Cryptosporidium hominis = assay: Ratio of inhibition of recombinant Cryptosporidium hominis TS-DHFR Cys44Ser mutant expressed in Escherichia coli PA414 to inhibition of recombinant Cryptosporidium hominis TS-DHFR expressed in Escherichia coli PA414
[6] = target: T3, Dihydrofolate reductase (Homo sapiens) (UniProt P00374); assay: Inhibition of human DHFR assessed as decrease in DHFR steady state activity at 500 uM using [3',5',7,9-3H]-H2folate as substrate preincubated for 16 hrs before NADPH addition incubated for 5 mins followed by substrate addition and measured after 5 mins by NADPH based radiometric chemical quench assay relative to control
T3 sequence (whole entry): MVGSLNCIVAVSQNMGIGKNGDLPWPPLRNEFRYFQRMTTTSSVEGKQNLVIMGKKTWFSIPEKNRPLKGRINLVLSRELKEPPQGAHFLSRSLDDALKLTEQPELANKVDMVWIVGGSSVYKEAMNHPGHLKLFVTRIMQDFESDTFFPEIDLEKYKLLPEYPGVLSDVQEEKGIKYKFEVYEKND
Outline: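 Radiometric DHFR steady-state assay with human DHFR. Compound and enzyme were incubated for 16 h before the reaction was started. Percent inhibition was read relative to control.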

[7] = target: T1, Bifunctional dihydrofolate reductase-thymidylate synthase (Cryptosporidium hominis); assay: Inhibition of recombinant Cryptosporidium hominis TS-DHFR expressed in Escherichia coli PA414 assessed as decrease in TS activity
[8] = target: T1, Bifunctional dihydrofolate reductase-thymidylate synthase (Cryptosporidium hominis); assay: (§3) Mixed noncompetitive inhibition of recombinant Cryptosporidium hominis TS-DHFR expressed in Escherichia coli PA414 assessed as Kobs at 100 uM […] preincubated for 10 mins before NADPH addition for 5 mins followed by substrate addition and measured after 5 mins by Lineweaver-Burk plot analysis (reference value: 1.98 +/- 0.09 /s)
[9] = target: T1, Bifunctional dihydrofolate reductase-thymidylate synthase (Cryptosporidium hominis); assay: as §3, with “250” for “100”
[10] = compound: Cc1cc(Br)ccc1NC(=S)Nc1cccc(NC(=O)c2ccccc2O)c1; assay: (§4) Mixed noncompetitive inhibition of recombinant Cryptosporidium hominis TS-DHFR expressed in Escherichia coli PA414 assessed as substrate Kcat at 100 uM using varying levels of [3',5',7,9-3H]-H2folate as substrate preincubated for 10 mins before NADPH addition for 5 mins followed by substrate addition and measured after 5 mins by Lineweaver-Burk plot analysis (reference value: 2.17 +/- 0.04 /s)
[11] = compound: Cc1cc(Br)ccc1NC(=S)Nc1cccc(NC(=O)c2ccccc2O)c1; assay: as §4, with “250” for “100”
[12] = compound: Cc1cc(Br)ccc1NC(=S)Nc1cccc(NC(=O)c2ccccc2O)c1; assay: as §4, with “Km” for “Kcat”, “1.2” for “2.17”, “0.2 uM)” for “0.04 /s)”
[13] = compound: Cc1cc(Br)ccc1NC(=S)Nc1cccc(NC(=O)c2ccccc2O)c1; assay: as §4, with “Km” for “Kcat”, “250” for “100”, “1.2” for “2.17”, “0.2 uM)” for “0.04 /s)”

Molecule | inhibition [1] [%] | further results
O=C(O)c1nccnc1-c1nc(=O)c2ccccc2[nH]1 | -4.4 | 
O=C(Nc1ccc(F)c(Cl)c1)c1cc(Br)ccc1O | 61 | solubility [2]: Insoluble; inhibition [3]: Dose-dependent effect
CCOC(=O)C(=CNNC(=O)[C@@H]1[C@@H](C(=O)O)[C@H]2C=C[C@@H]1C2)C(=O)OCC | -4.4 | 
Cc1ccc(C(=O)Nc2cccc(S)c2)c(O)c1 |  | inhibition [4]: Tde; inhibition [5]: 38%; Ratio (Cryptosporidium hominis): 2; inhibition [6]: inactive
Nc1cccc(NC(=O)c2ccccc2O)c1 | -1.3 | 
O=C(Nc1ccc(Cl)cc1)c1cc(I)ccc1O | 47 | solubility [2]: Insoluble; inhibition [3]: Dose-dependent effect
O=C(Nc1ccc(Cl)cc1)c1cc(Br)ccc1O | 11.1 | 
COc1cc(C(F)(F)F)c(C(N)=O)cn1 | 0.29 | 
CNC(=O)c1ccc(NC(=O)c2ccccc2O)cc1 | 14.7 | 
O=C(Nc1ccccc1O)c1ccc(Br)cc1O | -0.176 | 
Oc1nc2ccccc2nc1O | -2.6 | 
O=C(Nc1cc(Cl)cc(Cl)c1)c1cc(Br)ccc1O | 49 | solubility [2]: Insoluble; inhibition [3]: Dose-dependent effect
O=C(Nc1cccc(Cl)c1)c1cc(Cl)ccc1O | 54 | solubility [2]: Insoluble; inhibition [3]: Dose-dependent effect
COc1ccc(Br)c(OC)c1C(=O)NC(=O)Nc1cc(Cl)cc(Cl)c1 | 7.9 | 
NC(=S)Cc1c(Cl)sc2ccc(Cl)cc12 | 32.6 | 
O=C1NC(=S)NC(=O)C1=Cc1c[nH]c2ccccc12 | -1.6 | 
O=C(Nc1ccc(F)cc1)c1cc(Br)ccc1O | 20 | 

Molecule | inhibition [1] [%] | further results
Nc1cc(NC(=O)c2ccccc2O)ccc1Cl | -1.3 | 
NCc1ccc(NC(=O)c2ccccc2O)cc1 | 1.1 | 
CC(=O)C[C@@]1(O)C(=O)Nc2ccc(F)cc21 | -6 | 
O=C(NCc1cccs1)c1ccc2nccnc2c1 | 2 | 
O=C(NNC(=O)c1ccccc1CO)c1ccc(Cl)c(Cl)c1 | 21.2 | 
Cc1cc(Br)ccc1NC(=S)Nc1cccc(NC(=O)c2ccccc2O)c1 | 52.2 | inhibition [7]: inactive; solubility [2]: Insoluble; K [8]: 1.6 s⁻¹; K [9]: 1.33 s⁻¹; inhibition [3]: Dose-dependent effect
CCOC(=O)C1=C(C)NC(C)=C(C(=O)OCC)C1c1ccc2c(c1)OCO2 | -7.9 | 
O=C(Nc1cc(C(F)(F)F)cc(C(F)(F)F)c1)c1cc(Br)ccc1O | 24.4 | 
O=C(Nc1cccc(S)c1)c1cc(Br)ccc1O |  | inhibition ([1]; TDE = time-dependent effect): Tde; inhibition [4]: Tde; inhibition [5]: inactive; inhibition [6]: 95%
O=C(O)C[C@@H]1SC(c2ccc3c(c2)OCO3)=NC1=O | -0.67 | 
O=c1ccn([C@H]2C[C@H](O)[C@@H](CO)O2)c(=O)[nH]1 | -5.3 | 
Cc1cc2c(cc1C)N[C@H](C)CC(=O)N2 | -3.8 | 
O=C(Nc1cc(Cl)cc(Cl)c1)c1ccccc1O | 9.8 | 
O=C(Nc1ccc(Br)cc1)c1ccccc1O | 8.8 | 
Cc1ccc(C(=O)Nc2cc(Cl)cc(Cl)c2)c(O)c1 | 61 | solubility [2]: Insoluble; inhibition [3]: Dose-dependent effect; inhibition [5]: inactive
B1 |  | kcat [10]: 1.9 s⁻¹; kcat [11]: 1.2 s⁻¹; Km [12]: 1.3 µM; Km [13]: 1.4 µM
